The text below walks through data of ChEMBL document CHEMBL3098034, “Synthesis and biological evaluation of α-hydroxyalkylphosphonates as new antimicrobial agents” (Bioorg Med Chem Lett, 2014).

What all share (format): functional
In experiment [1] the test system is Staphylococcus aureus. The experiment in a line: Antibacterial activity against Staphylococcus aureus ATCC 29213 after 24 hrs by broth microdilution method. The conditions noted are these: ATCC 29213, 24 h. The method, boiled down:
(§1)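 MIC (lowest concentration preventing growth) determined per CLSI specifications, with fosfomycin, ceftriaxone, ciprofloxacin and chloramphenicol run as reference drugs; S. aureus ATCC 29213 used as quality-control strain.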

Experiment [2] concerns Staphylococcus aureus. The experiment in a line: Bactericidal activity against Staphylococcus aureus ATCC 29213 after 24 hrs by CFU counting assay. Particulars: ATCC 29213, 24 h. The method in brief: (§2)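 MBC (lowest concentration killing the pathogen) determined per CLSI specifications, with fosfomycin, ceftriaxone, ciprofloxacin and chloramphenicol run as reference drugs; S. aureus ATCC 29213 used as quality-control strain.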

For experiment [3], the system named is Bacillus cereus. The experiment in a line: Antibacterial activity against Bacillus cereus ATCC 11778 after 24 hrs by broth microdilution method. The conditions noted are these: ATCC 11778, 24 h. The method in brief: as §1
(Broth dilution looks for growth in wells or tubes with falling amounts of substance.)

The test system of experiment [4] is Escherichia coli. In words: Antibacterial activity against multidrug-resistant Escherichia coli BW54 after 24 hrs by broth microdilution method. The conditions noted are these: BW54, 24 h. The method in brief: as §1
Experiment [5] deals with Stenotrophomonas maltophilia. In words: Bactericidal activity against multidrug-resistant Stenotrophomonas maltophilia D457R after 24 hrs by CFU counting assay. The method in brief: as §2
Experiment [6] has as its system Escherichia coli. In words: Antibacterial activity against ESBL-producing Escherichia coli BW55 after 24 hrs by broth microdilution method. The conditions noted are these: BW55, 24 h. The method, boiled down:
as §1

Experiment [7] concerns Escherichia coli. In words: Bactericidal activity against multidrug-resistant Escherichia coli BW54 after 24 hrs by CFU counting assay. Particulars: BW54, 24 h. The method in brief:
as §2

Experiment [8] has as its system Acinetobacter haemolyticus. The experiment in a line: Bactericidal activity against vancomycin-resistant Acinetobacter haemolyticus BW62 after 24 hrs by CFU counting assay. Particulars: BW62, 24 h. The method, boiled down: as §2
The test system of experiment [9] is Escherichia coli. The experiment in a line: Bactericidal activity against ESBL-producing Escherichia coli BW55 after 24 hrs by CFU counting assay. The conditions noted are these: BW55, 24 h. The method in brief: as §2
The subject of experiment [10] is Staphylococcus aureus. In words: Bactericidal activity against methicillin-resistant Staphylococcus aureus BW61 after 24 hrs by CFU counting assay. Particulars: BW61, 24 h. The method in brief: as §2
The test system of experiment [11] is Pseudomonas aeruginosa. The experiment in a line: Antibacterial activity against multidrug-resistant Pseudomonas aeruginosa PAO1 after 24 hrs by broth microdilution method. Particulars: PAO1, 24 h. The method, boiled down: as §1
Experiment [12] deals with Acinetobacter haemolyticus. The experiment in a line: Antibacterial activity against vancomycin-resistant Acinetobacter haemolyticus BW62 after 24 hrs by broth microdilution method. The conditions noted are these: BW62, 24 h. The method, boiled down: as §1
For experiment [13], the system named is Bacillus cereus. The experiment in a line: Bactericidal activity against Bacillus cereus ATCC 11778 after 24 hrs by CFU counting assay. Particulars: ATCC 11778, 24 h. The method, boiled down: as §2
Experiment [14] concerns Stenotrophomonas maltophilia. In words: Antibacterial activity against multidrug-resistant Stenotrophomonas maltophilia D457R after 24 hrs by broth microdilution method. The method, boiled down: as §1
In experiment [15] the test system is Staphylococcus aureus. In words: Antibacterial activity against methicillin-resistant Staphylococcus aureus BW61 after 24 hrs by broth microdilution method. The conditions noted are these: BW61, 24 h. The method, boiled down: as §1
Experiment [16] deals with Pseudomonas aeruginosa. The experiment in a line: Bactericidal activity against multidrug-resistant Pseudomonas aeruginosa PAO1 after 24 hrs by CFU counting assay. Particulars: PAO1, 24 h. The method in brief: as §2
In experiment [17] the test system is Escherichia coli. The experiment in a line: Antibacterial activity against ESBL-producing Escherichia coli BW55 at 10 ug by disc diffusion method. Particulars: for zone of inhibition at 10 µg/disc: read-out: IZ. On the technique in general: A growth-free zone around the sample is the usual read-out of agar diffusion tests.
Experiment [18] deals with Pseudomonas aeruginosa. In words: Antibacterial activity against multidrug-resistant Pseudomonas aeruginosa PAO1 at 10 ug by disc diffusion method. The conditions noted are these: for zone of inhibition at 10 µg/disc: read-out: IZ.
For experiment [19], the system named is Bacillus cereus. The experiment in a line: Antibacterial activity against Bacillus cereus ATCC 11778 at 10 ug by disc diffusion method.
Experiment [20] has as its system Acinetobacter haemolyticus. In words: Antibacterial activity against vancomycin-resistant Acinetobacter haemolyticus BW62 at 10 ug by disc diffusion method.
For experiment [21], the system named is Staphylococcus aureus. In words: Antibacterial activity against Staphylococcus aureus ATCC 29213 at 10 ug by disc diffusion method.
Experiment [22] concerns Stenotrophomonas maltophilia. The experiment in a line: Antibacterial activity against multidrug-resistant Stenotrophomonas maltophilia D457R at 10 ug by disc diffusion method. Particulars: for zone of inhibition at 10 µg/disc: read-out: IZ.
Experiment [23] deals with Escherichia coli. The experiment in a line: Antibacterial activity against multidrug-resistant Escherichia coli BW54 at 10 ug by disc diffusion method.

≈ marks a conversion by molar mass, not a printed value. Calls of active or inactive are those of the source. The rule behind the calls is not given here. Some results are limits rather than exact numbers.

In the case of `O=C(N[C@H](CO)[C@H](O)c1ccc([N+](=O)[O-])cc1)C(Cl)Cl` [CHLORAMPHENICOL], the MIC against Staphylococcus aureus [1] was 8 µg/mL (≈ 24.8 µM); in the experiment with Bacillus cereus [3], 0.5 µg/mL (≈ 1.55 µM); in the experiment with Escherichia coli [4] it was 128 µg/mL (≈ 396 µM); in the experiment with Escherichia coli [6], 8 µg/mL (≈ 24.8 µM); in the experiment on Pseudomonas aeruginosa [11], not below 256 µg/mL; in experiment [12] it was 128 µg/mL (≈ 396 µM). The MIC in experiment [14] came out at 128 µg/mL (≈ 396 µM); with Staphylococcus aureus [15], 16 µg/mL (≈ 49.5 µM). In addition, the MBC is 64 µg/mL (≈ 198 µM) against Staphylococcus aureus [2]; not below 256 µg/mL in experiment [5]; not below 256 µg/mL against Escherichia coli [7]; not below 256 µg/mL in experiment [8]; 128 µg/mL (≈ 396 µM) against Escherichia coli [9]; 128 µg/mL (≈ 396 µM) against Staphylococcus aureus [10]. For the same compound, the MBC against Bacillus cereus [13] was 64 µg/mL (≈ 198 µM); against Pseudomonas aeruginosa [16], not below 256 µg/mL.

With `CC1(C)COP(=O)([C@@](O)(CCl)c2ccc(Cl)cc2)OC1`, the minimum inhibitory concentration (MIC) in the experiment with Staphylococcus aureus [1] amounted to 64 µg/mL (≈ 189 µM); against Bacillus cereus [3], 64 µg/mL (≈ 189 µM); in the experiment with Escherichia coli [4] it was 64 µg/mL (≈ 189 µM); against Escherichia coli [6], 64 µg/mL (≈ 189 µM); in the experiment with Pseudomonas aeruginosa [11], 128 µg/mL (≈ 377 µM); in experiment [12], 64 µg/mL (≈ 189 µM). Moreover, the minimum inhibitory concentration (MIC) (in experiment [14]; with Staphylococcus aureus [15]) was 64 µg/mL (≈ 189 µM) throughout. Further, the MBC was 128 µg/mL (≈ 377 µM) in the experiment on Staphylococcus aureus [2]; 256 µg/mL (≈ 755 µM) in experiment [5]; 128 µg/mL (≈ 377 µM) against Escherichia coli [7]; 128 µg/mL (≈ 377 µM) in experiment [8]; 128 µg/mL (≈ 377 µM) against Escherichia coli [9]; 128 µg/mL (≈ 377 µM) in the experiment on Staphylococcus aureus [10]. The minimal bactericidal concentration (MBC) against Bacillus cereus [13] and against Pseudomonas aeruginosa [16] was 128 µg/mL (≈ 377 µM) throughout. The zone of inhibition at 10 µg/disc with Escherichia coli [17] is 7 mm. Besides, the result (with Pseudomonas aeruginosa [18]; in the experiment on Bacillus cereus [19]; in [20]; in the experiment on Staphylococcus aureus [21]; in [22]; in the experiment with Escherichia coli [23]) was inactive.

Regarding `CC1(C)COP(=O)([C@@]2(O)CCC[C@@H]2Cl)OC1`, the outcome (in the experiment with Escherichia coli [17]; in the experiment with Bacillus cereus [19]; in experiment [20]; in the experiment with Staphylococcus aureus [21]; in the experiment on Escherichia coli [23]) was inactive. In addition, the zone of inhibition at 10 µg/disc (with Pseudomonas aeruginosa [18]; in experiment [22]) was 6 mm each time.

For `O=P(Oc1ccccc1)(Oc1ccccc1)[C@](O)(CCl)c1ccccc1`, the MIC (against Staphylococcus aureus [1]; against Bacillus cereus [3]; with Escherichia coli [4]; in the experiment on Escherichia coli [6]; with Pseudomonas aeruginosa [11]; in experiment [12]) was 64 µg/mL (≈ 165 µM) in each case. In addition, the MIC (in experiment [14]; against Staphylococcus aureus [15]) was 64 µg/mL (≈ 165 µM) throughout. For the same compound, the MBC (against Staphylococcus aureus [2]; in experiment [5]; against Escherichia coli [7]; in experiment [8]; against Escherichia coli [9]; against Staphylococcus aureus [10]) was 64 µg/mL (≈ 165 µM) in each case. Moreover, the minimal bactericidal concentration (MBC) against Bacillus cereus [13] was 32 µg/mL (≈ 82.3 µM); with Pseudomonas aeruginosa [16] it was 64 µg/mL (≈ 165 µM). The zone of inhibition at 10 µg/disc with Escherichia coli [17] stood at 10 mm; in the experiment with Pseudomonas aeruginosa [18], 7 mm; with Bacillus cereus [19] (read-out: IZ), 7 mm; in experiment [20] (read-out: IZ), 8 mm; in [22], 7 mm; in the experiment on Escherichia coli [23] (read-out: IZ), 9 mm. For the same compound, the result in the experiment with Staphylococcus aureus [21] was inactive.

On to `C[C@H](Cl)[C@](O)(c1ccccc1)P1(=O)OCC(C)(C)CO1`, for which the result (with Escherichia coli [17]; in the experiment with Pseudomonas aeruginosa [18]; in the experiment on Bacillus cereus [19]; in [20]; in the experiment with Staphylococcus aureus [21]; in the experiment with Escherichia coli [23]) was inactive. Further, the zone of inhibition at 10 µg/disc in experiment [22] is 7 mm.

A word on the MIC: it is the lowest concentration found to suppress growth. Lower therefore signals a more susceptible organism. Broadly, the MBC is the lowest tested concentration that kills the bacteria rather than only halting them. Low readings indicate greater bactericidal potency, high ones weaker bactericidal potency.
